Experimental data published in ChEMBL document CHEMBL1139420, “Antibacterial profile against drug-resistant Staphylococcus epidermidis clinical strain and structure-activity relationship studies of 1H-pyrazolo[3,4-b]pyridine and thieno[2,3-b]pyridine derivatives” (Bioorg Med Chem, 2008).
≈ marks a conversion by molar mass, not a printed value. Calls of active or inactive are those of the source. The rule behind the calls is not given here.

How the values were obtained:
[1] = tested on: Staphylococcus epidermidis; assay: Antibacterial activity against drug-resistant Staphylococcus epidermidis clinical isolate assessed as inhibition zone diameter after 24 hrs by antibacterial susceptibility test; format: functional
[2] = Cytotoxicity against human PBMC assessed as cell viability at 700 uM after 3 to 5 days by XTT method; format: cell-based; conditions: PBMC (peripheral blood mononuclear cells), read-out: Activity
How it was run: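 Human PBMCs from healthy donors isolated by density gradient from buffy coats, kept in RPMI 1640 with 10% heat-inactivated FBS, penicillin, streptomycin, 2 mM glutamine, 10 mM Hepes; stimulated 2–3 days with 5 µg/mL PHA, then kept with 5 U/mL IL-2. Compound at 700 µM, 5% CO2, 37 °C; XTT added, OD 450 nm after 2 h; duplicate, at least three times.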

Serratia marcescens = assay: Antibacterial activity against drug-resistant Serratia marcescens clinical isolate assessed as inhibition zone diameter after 24 hrs by antibacterial susceptibility test; format: functional, organism-based
Escherichia coli = assay: Antibacterial activity against drug-resistant Escherichia coli clinical isolate assessed as inhibition zone diameter after 24 hrs by antibacterial susceptibility test; format: functional, organism-based
Enterobacter cloacae = assay: Antibacterial activity against drug-resistant Enterobacter cloacae clinical isolate assessed as inhibition zone diameter after 24 hrs by antibacterial susceptibility test; format: functional, organism-based
Proteus mirabilis = assay: Antibacterial activity against drug-resistant Proteus mirabilis clinical isolate assessed as inhibition zone diameter after 24 hrs by antibacterial susceptibility test; format: functional, organism-based
[3] = tested on: Acinetobacter calcoaceticus; assay: Antibacterial activity against drug-resistant Acinetobacter calcoaceticus clinical isolate assessed as inhibition zone diameter after 24 hrs by antibacterial susceptibility test; format: functional, organism-based
Enterococcus faecalis = assay: Antibacterial activity against drug-resistant Enterococcus faecalis clinical isolate assessed as inhibition zone diameter after 24 hrs by antibacterial susceptibility test; format: functional, organism-based
Klebsiella pneumoniae = assay: Antibacterial activity against drug-resistant Klebsiella pneumoniae clinical isolate assessed as inhibition zone diameter after 24 hrs by antibacterial susceptibility test; format: functional, organism-based
[4] = tested on: Staphylococcus epidermidis; assay: Antibacterial activity against drug-resistant Staphylococcus epidermidis clinical isolate at 5 mg/ml; format: functional, organism-based
How it was run: (§1)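 Growth-curve assay on fluoro-substituted derivatives (ortho-, meta-, para-F). Logarithmic-phase cultures incubated with compound at 1× and 10× MIC and at 5 mg/mL. Optical density at 560 nm monitored over 6 h and expressed as growth (%) relative to untreated control.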

Pseudomonas aeruginosa = assay: Antibacterial activity against drug-resistant Pseudomonas aeruginosa clinical isolate assessed as inhibition zone diameter after 24 hrs by antibacterial susceptibility test; format: functional, organism-based
[5] = tested on: Staphylococcus epidermidis; assay: Antibacterial activity against drug-resistant Staphylococcus epidermidis clinical isolate at 16 ug/ml; format: functional, organism-based
[6] = tested on: Staphylococcus epidermidis; assay: Antibacterial activity against drug-resistant Staphylococcus epidermidis clinical isolate after 24 hrs by macro-dilution broth method; format: functional
[7] = tested on: Staphylococcus epidermidis; assay: Antibacterial activity against drug-resistant Staphylococcus epidermidis clinical isolate at 10 times MIC; format: functional, organism-based; how it was run: as §1

Compound | inhibition zone (IZ) [1] [mm] | viability at 700 µM [2] [%] | Activity (Serratia marcescens) | Activity (Escherichia coli) | Activity (Enterobacter cloacae) | Activity (Proteus mirabilis) | Activity [3] | Activity (Enterococcus faecalis) | Activity (Klebsiella pneumoniae) | Activity [4] | Activity (Pseudomonas aeruginosa) | Activity [5] | MIC [6] [µg/mL] | Activity [7]
O=C(O)c1cnc2c(cnn2-c2ccccc2)c1Nc1ccc(F)cc1 | 0 | 100 | inactive | inactive | inactive | inactive | inactive | inactive | inactive | inactive | inactive | – | – | –
O=C(O)c1cnc2c(cnn2-c2ccccc2)c1Nc1ccccc1F | – | – | – | – | – | – | – | – | – | inactive | – | – | – | –
O=C(O)c1cnc2c(cnn2-c2ccccc2)c1Nc1cccc(F)c1 | 20 | 100 | inactive | inactive | inactive | inactive | inactive | inactive | inactive | – | inactive | Active | 16 (≈ 45.9 µM) | Active
Cc1cccc(Nc2c(C(=O)O)cnc3c2cnn3-c2ccccc2)c1 | 16 | 100 | inactive | inactive | inactive | inactive | inactive | inactive | inactive | – | inactive | – | 64 (≈ 186 µM) | –
O=C(O)c1cnc2c(cnn2-c2ccccc2)c1Nc1cccc(Br)c1 | 17 | 100 | inactive | inactive | inactive | inactive | inactive | inactive | inactive | – | inactive | – | 16 (≈ 39.1 µM) | –
